Experimental data: ChEMBL document CHEMBL1123541, “Preparation and antitumor activity of 7-substituted 1,2-aziridinomitosenes” (J Med Chem, 1986)

How the values were obtained:
[1] = Partition coefficient (logP); type: physicochemical; conditions: octanol/water
Mus musculus [2] = assay: Average weight change of BDF1 female mice at a dose of 3.2 mg/kg per injection; type: functional
Summary of the method: (§1)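 BDF1 female mice implanted ip with 10^6 ascites leukemia cells, then given the aziridinomitosene on day 1 only, six mice per dose. Average weight change is the weight difference between the treated and control groups.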

Mus musculus [3] = assay: Average weight change of BDF1 female mice at a dose of 6.4 mg/kg per injection; type: functional; summary of the method: as §1
Mus musculus [4] = assay: Average weight change of BDF1 female mice at a dose of 0.8 mg/kg per injection; type: functional; summary of the method: as §1
Mus musculus [5] = assay: Average weight change of BDF1 female mice at a dose of 1.6 mg/kg per injection; type: functional; summary of the method: as §1
Mus musculus [6] = assay: Average weight change of BDF1 female mice at a dose of 12.8 mg/kg per injection; type: functional; summary of the method: as §1
P388 [7] = assay: Compound was tested for antitumor activity against P388 Murine leukemia in BDF1 female mice at a dose of 1.6 mg/kg per injection (MST treated / MST control x 100); type: functional, Mus musculus
Summary of the method: (§2)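 P388 ascites cells (10^6) implanted ip into BDF1 female mice. Aziridinomitosene given on day 1 only, six mice per dose; ten saline-treated mice on day 1 only as controls. Read-out is median survival time in days, %T/C = MST treated/MST control × 100, with 125 taken as significant. Mitomycin C run as a positive control at its optimal dose.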

P388 [8] = assay: (§3) Compound was tested for antitumor activity against P388 Murine leukemia in BDF1 female mice at a dose of 12.8 mg/kg per injection; type: functional, Mus musculus; set-up: unit not given here; summary of the method: as §2
P388 [9] = assay: Compound was tested for antitumor activity against P388 Murine leukemia in BDF1 female mice at a dose of 3.2 mg/kg per injection; type: functional, Mus musculus; summary of the method: as §2
P388 [10] = assay: Minimum effective dose determined against P-388 Murine leukemia in BDF1 female mice.; type: functional; conditions: Mus musculus, read-out: MED
P388 [11] = assay: Compound was tested for antitumor activity against P388 Murine leukemia in BDF1 female mice at a dose of 0.8 mg/kg per injection; type: functional, Mus musculus; summary of the method: as §2
P388 [12] = assay: Compound was tested for antitumor activity against P388 Murine leukemia in BDF1 female mice at a dose of 6.4 mg/kg per injection; type: functional, Mus musculus; summary of the method: as §2
Mus musculus [13] = assay: Average weight change of BDF1 female mice at a dose of 16 mg/kg per injection; type: functional; summary of the method: as §1
Mus musculus [14] = assay: Average weight change of BDF1 female mice at a dose of 32 mg/kg per injection; type: functional; summary of the method: as §1
Mus musculus [15] = assay: Average weight change of BDF1 female mice at a dose of 4 mg/kg per injection; type: functional; summary of the method: as §1
Mus musculus [16] = assay: Average weight change of BDF1 female mice at a dose of 64 mg/kg per injection; type: functional; summary of the method: as §1
P388 [17] = assay: Compound was tested for antitumor activity against P388 Murine leukemia in BDF1 female mice at a dose of 3.2 mg/kg per injection given as MST treated / MST control x 100; type: functional, Mus musculus; summary of the method: as §2
P388 [18] = assay: Compound was tested for antitumor activity against P388 Murine leukemia in BDF1 female mice at a dose of 16 mg/kg per injection; type: functional, Mus musculus; summary of the method: as §2
P388 [19] = assay: Compound was tested for antitumor activity against P388 Murine leukemia in BDF1 female mice at a dose of 32 mg/kg per injection; type: functional, Mus musculus; summary of the method: as §2
P388 [20] = assay: Compound was tested for antitumor activity against P388 Murine leukemia in BDF1 female mice at a dose of 4 mg/kg per injection; type: functional, Mus musculus; summary of the method: as §2
P388 [21] = assay: Compound was tested for antitumor activity against P388 Murine leukemia in BDF1 female mice at a dose of 64 mg/kg per injection; type: functional, Mus musculus; summary of the method: as §2
P388 [22] = assay: Compound was tested for antitumor activity against P388 Murine leukemia in BDF1 female mice at a dose of 8 mg/kg per injection; type: functional, Mus musculus; summary of the method: as §2
Mus musculus [23] = assay: Average weight change of BDF1 female mice at a dose of 8 mg/kg per injection; type: functional; summary of the method: as §1
Mus musculus [24] = assay: Average weight change of BDF1 female mice at a dose of 25.6 mg/kg per injection; type: functional; summary of the method: as §1
Mus musculus [25] = assay: Average weight change of BDF1 female mice at a dose of 51.2 mg/kg per injection; type: functional; summary of the method: as §1
P388 [26] = assay: as §3; type: functional, Mus musculus; summary of the method: as §2
P388 [27] = assay: Compound was tested for antitumor activity against P388 Murine leukemia in BDF1 female mice at a dose of 25.6 mg/kg per injection; type: functional, Mus musculus; summary of the method: as §2
P388 [28] = assay: Compound was tested for antitumor activity against P388 Murine leukemia in BDF1 female mice at a dose of 51.2 mg/kg per injection; type: functional, Mus musculus; summary of the method: as §2
L1210 [29] = assay: Compound was tested for antitumor activity against L-1210 Murine leukemia in BDF1 female mice at a dose of 12 mg/kg per injection; type: functional, Mus musculus
Summary of the method: (§4)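 L-1210 run per NCI protocol. 10^6 ascites cells implanted ip into BDF1 female mice. Aziridinomitosene given on day 1 only, six mice per dose, with a control group of 36 mice. Median survival time in days is recorded, and %T/C = MST treated/MST control × 100, with 125 taken as significant.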

L1210 [30] = assay: Compound was tested for antitumor activity against L-1210 Murine leukemia in BDF1 female mice at a dose of 6 mg/kg per injection; type: functional, Mus musculus; summary of the method: as §4
L1210 [31] = assay: Compound was tested for antitumor activity against L-1210 Murine leukemia in BDF1 female mice at a dose of 1.5 mg/kg per injection; type: functional, Mus musculus
Summary of the method: (§5)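 L-1210 leukemia, NCI protocol: 10^6 ascites cells implanted ip into BDF1 female mice. Six mice per dose, single dose on day 1 only, with a 36-mouse control group. Read-out is median survival time (MST), reported as %T/C = MST treated/MST control × 100, with 125 taken as significant. Average weight change is treated minus control weight.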

L1210 [32] = assay: Compound was tested for antitumor activity against L-1210 Murine leukemia in BDF1 female mice at a dose of 3 mg/kg per injection; type: functional, Mus musculus; summary of the method: as §5
Mus musculus [33] = assay: Average weight change of BDF1 female mice at a dose of 3 mg/kg per injection; type: functional; summary of the method: as §5
Mus musculus [34] = assay: Average weight change of BDF1 female mice at a dose of 6 mg/kg per injection; type: functional; summary of the method: as §1
Mus musculus [35] = assay: Average weight change of BDF1 female mice at a dose of 1.5 mg/kg per injection; type: functional; summary of the method: as §5
Mus musculus [36] = assay: Average weight change of BDF1 female mice at a dose of 12 mg/kg per injection; type: functional; summary of the method: as §1
P388 [37] = assay: Compound was tested for antitumor activity against P388 Murine leukemia in BDF1 female mice at a dose of 1.6 mg/kg per injection; type: functional, Mus musculus; summary of the method: as §2
P388 [38] = assay: Compound was tested for antitumor activity against P388 Murine leukemia in BDF1 female mice at a dose of 3.2 mg/kg per injection (MST treated / MST control x 100); type: functional, Mus musculus; summary of the method: as §2
P388 [39] = assay: Compound was tested for antitumor activity against P388 Murine leukemia in BDF1 female mice at a dose of 0.2 mg/kg per injection; type: functional, Mus musculus; summary of the method: as §2
P388 [40] = assay: Compound was tested for antitumor activity against P388 Murine leukemia in BDF1 female mice at a dose of 0.4 mg/kg per injection; type: functional, Mus musculus; summary of the method: as §2

SMILES | logP [1] | Weight change (Mus musculus [2]) | Weight change (Mus musculus [3]) | Weight change (Mus musculus [5]) | Weight change (Mus musculus [6]) | T/C (P388 [7]) | MST (P388 [8]) | MST (P388 [9]) | minimal effective dose (P388 [10]) | MST (P388 [11]) | MST (P388 [12]) | Weight change (Mus musculus [24]) | Weight change (Mus musculus [25]) | MST (P388 [27]) | MST (P388 [28]) | MST (P388 [37]) | T/C (P388 [38]) | other results
COC1=C(C)C(=O)c2c(c(COC(N)=O)c3n2CC2C3N2C)C1=O (stereo unspecified) | 1.28 | 0.5 g | -0.3 g | -0.2 g | -1.7 g | 156% | 213 | 188 days | 0.8 mg/kg | 150 days | 213 days | – | – | – | – | – | – | Weight change (Mus musculus [4]): 0.8 g
CC1=C(NCc2ccco2)C(=O)c2c(COC(N)=O)c3n(c2C1=O)CC1NC31 (stereo unspecified) | 1.33 | – | – | – | – | – | – | – | 8 mg/kg | – | – | – | – | – | – | – | – | Weight change (Mus musculus [13]): -1.7 g; Weight change (Mus musculus [14]): -1.2 g; Weight change (Mus musculus [15]): -0.7 g; Weight change (Mus musculus [16]): -1.8 g; T/C (P388 [17]): 228%; MST (P388 [18]): 156 days; MST (P388 [19]): 189 days; MST (P388 [20]): 122 days; MST (P388 [21]): 183 days; MST (P388 [22]): 144 days; Weight change (Mus musculus [23]): 0.1 g
CC1=C(N2CC2C)C(=O)c2c(COC(N)=O)c3n(c2C1=O)CC1NC31 (stereo unspecified) | 0.82 | 0 g | -0.4 g | 0 g | -0.5 g | 125% | – | 138 days | 1.6 mg/kg | – | 144 %T/C | -1 g | -1.3 g | 181 % T/C | 219 days | – | – | MST (P388 [26]): 156 days
CO[C@@]12[C@H](COC(N)=O)C3=C(C(=O)C(C)=C(N)C3=O)N1C[C@@H]1N[C@@H]12 [MITOMYCIN] | – | – | – | – | – | – | – | – | – | – | – | – | – | – | – | – | – | % T/C (L1210 [29]): 118%; % T/C (L1210 [30]): 146%; T/C (L1210 [31]): 116%; T/C (L1210 [32]): 118%; Weight change (Mus musculus [33]): -0.9 g; Weight change (Mus musculus [34]): -3.3 g; Weight change (Mus musculus [35]): -0.8 g; Weight change (Mus musculus [36]): -4.8 g
CC1=C(N2CC2)C(=O)c2c(COC(N)=O)c3n(c2C1=O)CC1C3N1C (stereo unspecified) | 0.71 | 0 g | -1.1 g | -1.3 g | -1.9 g | – | 172 | – | 1.6 mg/kg | – | 172 %T/C | -2.2 g | -2.5 g | 239 % T/C | 139 days | 122 days | 117% | –
CC1=C(N2CC2C)C(=O)c2c(COC(N)=O)c3n(c2C1=O)CC1C3N1C (stereo unspecified) | 1.23 | 0 g | -0.4 g | 0 g | -0.5 g | – | 238 | – | 0.2 mg/kg | 125 days | 194 %T/C | -1 g | -1.3 g | – | – | 156 days | 163% | T/C (P388 [39]): 125%; MST (P388 [40]): 138 days
